How the values were obtained:
Format in all cases: functional
BV-2 [1] = experiment: Inhibition of NO production in LPS-induced mouse BV2 microglia cells at 10 uM
Procedure, shortened: (§1)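 BV-2 microglia were exposed to LPS (1 µg/mL) alone or with compound at 10 or 20 µM for 24 h at 37 °C. Nitrite was then measured in medium sampled at the end of incubation. Data are mean ± SE of three independent experiments, each run in triplicate.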

BV-2 [2] = experiment: Inhibition of NO production in LPS-induced mouse BV2 microglia cells at 20 uM; procedure, shortened: as §1
[3] = DPPH radical scavenging activity at 100 uM
[4] = Neuroprotective effect against glutamate-induced toxicity in ICR mouse cultured cortical neurons assessed as cell viability at 10 uM; details: Cortical neurone, read-out: Activity
Procedure, shortened: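 Cultured cortical neurons were co-treated with 60 µM glutamate and compound for 24 h at 37 °C. WST-1 was then added at 1:10 in the conditioned medium for 2 h at 37 °C. Formazan absorbance was read at 450 nm against a 650 nm reference and normalized to untreated control wells. Data are mean ± SE of three independent experiments in triplicate.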

[5] = DPPH radical scavenging activity at 10 uM
[6] = DPPH radical scavenging activity at 200 uM
[7] = DPPH radical scavenging activity at 50 uM

`COc1ccc(/C=C/C(=O)c2ccccc2)cc1O` gave an Activity (BV-2 [1]) of 18.93 µM, an Activity (BV-2 [2]) of 16.04 µM and an Activity [3] of 2.05%. For the same molecule, the viability at 10 µM [4] was 67%, the Activity [5] was 1.26% and the Activity [6] was 5.38%. It also gave an Activity [7] of 1.46%.
Work on `COc1ccc(/C=C/C(=O)c2ccc3c(c2)OCO3)cc1O` yielded an Activity (BV-2 [1]) of 21.3 µM, an Activity (BV-2 [2]) of 12.44 µM and an Activity [3] of 9.63%. It also gave a viability at 10 µM [4] of 69%, an Activity [5] of 8.75% and an Activity [6] of 11%. It also gave an Activity [7] of 9.14%.
Work on `COc1cccc(/C=C/C(=O)c2cc(F)c(F)c(F)c2)c1O` yielded an Activity (BV-2 [1]) of 18.05 µM, an Activity (BV-2 [2]) of 14.72 µM and an Activity [3] of 5.5%. For the same molecule, the viability at 10 µM [4] was 71%, the Activity [5] was 3.08% and the Activity [6] was 6.81%. For the same molecule, the Activity [7] was 3.28%.
Molecule `COc1cc(/C=C/C(=O)c2ccc3c(c2)OCO3)ccc1O` has an Activity (BV-2 [1]) of 12.63 µM, an Activity (BV-2 [2]) of 11.32 µM and an Activity [3] of 14.1%. It also gave a viability at 10 µM [4] of 79%, an Activity [5] of 7.9% and an Activity [6] of 25.1%. It also gave an Activity [7] of 12%.
Work on `Oc1ccc(/C=C/c2cc(O)cc(O)c2)cc1` yielded an Activity [3] of 28.4%, an Activity [5] of 9.45% and an Activity [6] of 33.8%. For the same molecule, the Activity [7] was 8.44%.
`COc1ccc(/C=C/C(=O)c2cc(F)c(F)c(F)c2)cc1O` showed an Activity (BV-2 [1]) of 25.07 µM, an Activity (BV-2 [2]) of 22 µM and an Activity [3] of 3.25%. It also gave a viability at 10 µM [4] of 63%, an Activity [5] of 1.99% and an Activity [6] of 5.29%. It also gave an Activity [7] of 2.71%.
`Cc1c(C)c2c(c(C)c1O)CCC(C)(C(=O)O)O2` (stereo not drawn) showed an Activity [3] of 62.4%, an Activity [5] of 12.1% and an Activity [6] of 78.2%. For the same molecule, the Activity [7] was 30.2%.
In the case of `COc1cccc(/C=C/C(=O)c2ccc3c(c2)OCO3)c1O`, the Activity (BV-2 [1]) is reported as 22.62 µM, the Activity (BV-2 [2]) is reported as 16.44 µM and the Activity [3] is reported as 18.6%. The viability at 10 µM [4] was 56%, the Activity [5] was 13.9% and the Activity [6] was 22.2%. For the same molecule, the Activity [7] was 14.9%.
For `COc1ccc(C(=O)/C=C/c2cccc(OC)c2O)cc1F`, the Activity (BV-2 [1]) was 19.55 µM, the Activity (BV-2 [2]) was 14.19 µM and the Activity [3] was 2.42%. The viability at 10 µM [4] was 75%, the Activity [5] was 1.74% and the Activity [6] was 2.87%. It also gave an Activity [7] of 1.14%.
Molecule `COc1ccc(/C=C/C(=O)c2ccc(OC)c(F)c2)cc1O` has an Activity (BV-2 [1]) of 23.4 µM, an Activity (BV-2 [2]) of 19.98 µM and an Activity [3] of 2.73%. The viability at 10 µM [4] was 80%, the Activity [5] was 1.55% and the Activity [6] was 5.02%. The Activity [7] was 1.68%.
Molecule `COc1cc(/C=C/C(=O)c2ccc(OC)c(F)c2)ccc1O` has an Activity (BV-2 [1]) of 14.21 µM, an Activity (BV-2 [2]) of 6.23 µM and an Activity [3] of 28.4%. It also gave a viability at 10 µM [4] of 79%, an Activity [5] of 17.8% and an Activity [6] of 37.5%. It also gave an Activity [7] of 18.9%.
`COc1cc(/C=C/C(=O)c2ccccc2)ccc1O` gave an Activity (BV-2 [1]) of 16.14 µM, an Activity (BV-2 [2]) of 13.16 µM and an Activity [3] of 14.4%. It also gave a viability at 10 µM [4] of 62%, an Activity [5] of 7.53% and an Activity [6] of 22.6%. It also gave an Activity [7] of 11.8%.
For `COc1ccc(/C=C/C(=O)c2ccc3c(c2)OCO3)cc1OC`, the Activity (BV-2 [1]) was 25.69 µM, the Activity (BV-2 [2]) was 20.6 µM and the Activity [3] was 1.75%. The viability at 10 µM [4] was 61%, the Activity [5] was 3.27% and the Activity [6] was 1.56%. It also gave an Activity [7] of 1.95%.
For `COc1cccc(/C=C/C(=O)c2ccccc2)c1O`, the Activity (BV-2 [1]) was 17.62 µM, the Activity (BV-2 [2]) was 15.69 µM and the Activity [3] was 7.94%. It also gave a viability at 10 µM [4] of 58%, an Activity [5] of 5.4% and an Activity [6] of 11%. The Activity [7] was 6.09%.
With `COc1cc(/C=C/C=O)ccc1O` the Activity [3] was 0.43%, the Activity [5] was 2.37% and the Activity [6] was 10.6%. The Activity [7] was 0.28%.
In the case of `COc1cc(/C=C/C(=O)c2cc(F)c(F)c(F)c2)ccc1O`, the Activity (BV-2 [1]) is reported as 19.82 µM, the Activity (BV-2 [2]) is reported as 12.11 µM and the Activity [3] is reported as 32%. The viability at 10 µM [4] was 61%, the Activity [5] was 22.9% and the Activity [6] was 38%. It also gave an Activity [7] of 23.5%.

Reference: ChEMBL document CHEMBL1157436, “Efficient synthesis and neuroprotective effect of substituted 1,3-diphenyl-2-propen-1-ones” (2008)
